The source of these data is ChEMBL document CHEMBL1914430, “Synthesis of some new 1,3,5-trisubstituted pyrazolines bearing benzene sulfonamide as anticancer and anti-inflammatory agents” (Bioorg Med Chem Lett, 2011).

Common to all, as to type: functional
For assay [1], the system named is MOLT-4. The assay is described as follows: Anticancer activity against human MOLT4 cells after 48 hrs. As to conditions: MOLT-4, 48 h. The procedure, abridged: (§1)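 NCI 60-line panel protocol with a 48 h incubation. Per line: GI50 = concentration giving 50% decrease in net cell growth; TGI = total growth inhibition; LC50 = net 50% loss of initial cells. When the level was not reached or was exceeded, the value is given as greater or less than the highest or lowest concentration tested.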

Assay [2] has as its system RXF 393. The assay is described as follows: Anticancer activity against human RXF393 cells after 48 hrs. As to conditions: RXF 393, 48 h. The procedure, abridged: as §1
For assay [3], the system named is SF-268. The assay can be described thus: Anticancer activity against human SF268 cells after 48 hrs. The settings on record: SF-268, 48 h. The procedure, abridged: as §1
The subject of assay [4] is HOP-62. The assay is described as follows: Anticancer activity against human HOP62 cells after 48 hrs. As to conditions: HOP-62, 48 h. The procedure, abridged:
(§2)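 NCI Drug Evaluation Branch 60-cell-line screen across leukemia, melanoma, lung, colon, CNS, ovarian, renal, prostate and breast panels. The incubation period is 48 h. Parameters are derived from dose–response data: GI50 is the concentration giving 50% decrease in net growth, TGI is total growth inhibition, and LC50 is net 50% loss of initial cells. Values beyond the tested range are reported as greater or less than the maximum or minimum concentration.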

Assay [5] concerns ACHN. The assay can be described thus: Anticancer activity against human ACHN cells after 48 hrs. The settings on record: for CC50: read-out: LC50 (the source's name). The procedure, abridged: as §2
Assay [6] deals with CAKI-1. The assay is described as follows: Anticancer activity against human Caki1 cells after 48 hrs. As to conditions: CAKI-1, 48 h. The procedure, abridged: as §2

In assay [1], `COc1ccc(C2CC(c3cc(Cl)c(C)cc3O)=NN2c2ccc(S(N)(=O)=O)cc2)cc1OC` (centres undefined) had a GI50 of 5.29 µM, an LC50 greater than 100 µM and a TGI greater than 100 µM. Moreover, in assay [2], halving of growth (GI50) required 2.88 µM, the LC50 stood at 31.4 µM and the TGI came out at 7.52 µM. In assay [3], this molecule had a GI50 of 4.74 µM and an LC50 (concentration killing 50% of initial cells) greater than 100 µM. In assay [4], this molecule showed a GI50 of 3.92 µM, an LC50 (concentration for 50% net loss of initial cells) of 52.4 µM and a TGI of 14.1 µM. Also, in assay [5], the GI50 is 3.15 µM, net growth stopped (TGI) at 12.2 µM and the CC50 was greater than 100 µM. In assay [6], this molecule showed a GI50 of 2.78 µM and an LC50 (concentration giving 50% net loss of initial cells) greater than 100 µM.
In assay [1], `Cc1cc(O)c(C2=NN(c3ccc(S(N)(=O)=O)cc3)C(/C=C/c3ccccc3)C2)cc1Cl` (centres undefined) showed a GI50 of 17.7 µM, an LC50 greater than 100 µM and a total growth inhibition concentration (TGI) of 73.7 µM. In assay [2], this molecule had a GI50 of 6.69 µM, a 50% lethal concentration (LC50) of 52.6 µM and a concentration for total growth inhibition (TGI) of 20.2 µM. Further, in assay [3], the GI50 is 5.63 µM, the LC50 (concentration killing 50% of initial cells) is 46.7 µM and the TGI amounted to 19.5 µM. In assay [4], this molecule came in with a GI50 of 3.94 µM, an LC50 (concentration for 50% net loss of initial cells) of 37.5 µM and a TGI of 14.1 µM. Further, in assay [5], the 50% growth inhibitory concentration (GI50) was determined as 5.27 µM, net growth stopped (TGI) at 21.9 µM and the CC50 was 67.2 µM. In assay [6], this molecule displayed a GI50 of 15.3 µM, an LC50 (concentration giving 50% net loss of initial cells) greater than 100 µM and a TGI of 87.7 µM.
Regarding `Cc1cc(O)c(C2=NN(c3ccc(S(N)(=O)=O)cc3)C(c3ccccc3Cl)C2)cc1Cl` (centres undefined), the GI50 in assay [1] is 4.04 µM; in assay [2], 3.09 µM; in assay [3] it was 1.92 µM; in assay [4], 2.03 µM; in assay [5] it was 3.34 µM; in assay [6] it was 1.78 µM. Moreover, the LC50 in assay [1] and in assay [2] was greater than 100 µM each time. Besides, the TGI in assay [1] is greater than 100 µM; in assay [2], 8.22 µM; in assay [3] it was 3.72 µM; in assay [4], 4.16 µM; in assay [5], 11 µM; in assay [6] it was 3.99 µM. The molecule further had an LC50 (concentration for 50% net loss of initial cells) in assay [4] of 8.53 µM. Also, the CC50 in assay [5] is 34.3 µM. The molecule further returned an LC50 (concentration giving 50% net loss of initial cells) in assay [6] of 8.95 µM.
For the molecule `Cc1cc(O)c(C2=NN(c3ccc(S(N)(=O)=O)cc3)C(c3ccccc3O)C2)cc1Cl` (centres undefined), in assay [1], it took 4.74 µM to inhibit growth by half (GI50), the LC50 was greater than 100 µM and the concentration for total growth inhibition (TGI) stood at 34.4 µM. For the same molecule, in assay [2], the GI50 is 3.65 µM, the LC50 was 64.8 µM and the total growth inhibition concentration (TGI) came to 13 µM. For the same molecule, in assay [3], the GI50 is 2.64 µM, the LC50 (concentration killing 50% of initial cells) was determined as 51.9 µM and the TGI worked out at 8.06 µM. In assay [4], this molecule yielded a GI50 of 1.93 µM, an LC50 (concentration for 50% net loss of initial cells) of 11.7 µM and a TGI of 4.5 µM. Further, in assay [5], the GI50 is 3.13 µM, the TGI was determined as 11.2 µM and the CC50 came to 33.4 µM. Besides, in assay [6], the GI50 turned out to be 1.56 µM, the LC50 (concentration giving 50% net loss of initial cells) came to 16.6 µM and net growth stopped (TGI) at 4.44 µM.

For orientation: GI50 means the concentration at which growth is held to half of that of the control. A lower GI50 goes with greater sensitivity of the cells. A word on the LC50: it is the concentration lethal to half of the exposed cells or organisms. A high value points to lower toxicity. The TGI is the concentration at which net growth stops.
